{"data": "Experimental data from different studies", "target": "Inhibitor of nuclear factor kappa-B kinase subunit epsilon (IKBKE, Homo sapiens, UniProt Q14164)", "One construct used (Q14164 1-716)": "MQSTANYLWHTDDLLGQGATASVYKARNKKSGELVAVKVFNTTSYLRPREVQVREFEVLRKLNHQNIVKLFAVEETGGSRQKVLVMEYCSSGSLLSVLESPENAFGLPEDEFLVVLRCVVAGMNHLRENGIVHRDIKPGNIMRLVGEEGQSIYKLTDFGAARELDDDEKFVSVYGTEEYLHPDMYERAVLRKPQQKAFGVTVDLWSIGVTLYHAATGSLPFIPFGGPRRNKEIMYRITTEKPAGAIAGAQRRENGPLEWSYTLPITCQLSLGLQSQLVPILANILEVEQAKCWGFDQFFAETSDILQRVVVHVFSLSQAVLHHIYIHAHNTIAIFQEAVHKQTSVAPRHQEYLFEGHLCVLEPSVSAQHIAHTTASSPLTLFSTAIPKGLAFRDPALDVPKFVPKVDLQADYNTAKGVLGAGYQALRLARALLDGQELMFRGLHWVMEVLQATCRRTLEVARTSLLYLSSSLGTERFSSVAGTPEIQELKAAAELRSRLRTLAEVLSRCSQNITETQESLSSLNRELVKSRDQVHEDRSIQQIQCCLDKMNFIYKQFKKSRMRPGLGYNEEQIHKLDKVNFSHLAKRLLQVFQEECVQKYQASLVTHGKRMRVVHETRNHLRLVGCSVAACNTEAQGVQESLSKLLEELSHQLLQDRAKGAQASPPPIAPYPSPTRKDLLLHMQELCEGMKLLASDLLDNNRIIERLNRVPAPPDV"}
{"Structure (SMILES)": "CO[C@@H]1[C@H](N(C)C(=O)c2ccccc2)C[C@H]2O[C@]1(C)n1c3ccccc3c3c4c(c5c6ccccc6n2c5c31)C(=O)NC4", "observed": "enzyme activity", "action": "inhibitor", "concentration": "1 µM", "endpoint": "inhibition", "value": "97%"}
{"Structure (SMILES)": "Cc1ccc(NC(=O)c2ccnc(C(F)(F)F)c2)cc1-c1cc(OCCO)nc(N2CCOCC2)c1", "observed": "binding", "concentration": "1 µM", "endpoint": "remaining binding", "value": "94%"}
{"Structure (SMILES)": "C=CC(=O)N1CCC([C@@H]2CCNc3c(C(N)=O)c(-c4ccc(Oc5ccccc5)cc4)nn32)CC1", "observed": "enzyme activity", "action": "inhibitor", "concentration": "1 µM", "endpoint": "inhibition", "value": "1%"}
{"Structure (SMILES)": "CC(C)S(=O)(=O)c1ccc2nccc(Nc3ccc4sc(C5CCCC5)nc4c3)c2c1", "observed": "enzyme activity", "action": "inhibitor", "concentration": "1 µM", "endpoint": "activity vs control", "value": "113%"}
{"Structure (SMILES)": "COc1ccc2[nH]c3c4[nH]c5ccc(OC)cc5c4c4c(c3c2c1)C(=O)NC4=O", "observed": "binding", "concentration": "1 µM", "endpoint": "remaining binding", "value": "48%"}
{"Structure (SMILES)": "Cc1cc(O)c(-c2ccc([C@@H](C)CN(C)C)cc2)c2c1[nH]c(=O)c1sccc12", "observed": "enzyme activity", "action": "inhibitor", "concentration": "0.1 µM", "endpoint": "inhibition", "value": "-7.74%"}
{"Structure (SMILES)": "CCCCC(=O)Nc1ccc(-c2ccc3ncn(CCC)c(=O)c3c2)cn1", "observed": "binding", "method": "competition with immobilised ligand", "concentration": "0.5 µM", "endpoint": "remaining binding", "value": "93%"}
{"Structure (SMILES)": "C#Cc1cc(-c2cc(Nc3nc(N[C@@H](C)c4ccc(F)cn4)ncc3Cl)n[nH]2)ccc1C=O", "observed": "enzyme activity", "action": "inhibitor", "concentration": "0.2 µM", "endpoint": "inhibition", "value": "14.7%"}
